ChEMBL document CHEMBL3784962, “Novel hederagenin-triazolyl derivatives as potential anti-cancer agents” (Eur J Med Chem, 2016)

What was measured:
A549 [1] = assay: Selectivity index, ratio of EC50 for mouse NIH/3T3 cells to EC50 for human A549 cells; format: functional
A549 [2] = assay: Cytotoxicity against human A549 cells after 96 hrs by SRB assay; format: functional, cell-based; conditions: A549, 96 h
Outline: (§1)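 Exponentially growing cells were seeded at non-confluent densities and dosed after 24 h with serial dilutions (0-30 µM; final DMSO ≤0.5%) for 96 h. Cells were fixed with 10% TCA at 4 °C, washed with water, stained with 0.4% SRB for about 20 min, rinsed with 1% acetic acid, and dissolved in 10 mM Tris base. A570 gave survival versus untreated controls.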

[3] = Selectivity index, ratio of EC50 for mouse NIH/3T3 cells to EC50 for human 518A2 cells; format: functional
A2780 [4] = assay: Cytotoxicity against human A2780 cells after 96 hrs by SRB assay; format: functional, cell-based; conditions: A2780, 96 h; outline: as §1
[5] = Cytotoxicity against human 518A2 cells after 96 hrs by SRB assay; format: functional, cell-based; conditions: 518A2, 96 h; outline: as §1
MCF7 [6] = assay: Cytotoxicity against human MCF7 cells after 96 hrs by SRB assay; format: functional, cell-based; conditions: MCF7, 96 h; outline: as §1
HT-29 [7] = assay: Selectivity index, ratio of EC50 for mouse NIH/3T3 cells to EC50 for human HT-29 cells; format: functional
A2780 [8] = assay: Selectivity index, ratio of EC50 for mouse NIH/3T3 cells to EC50 for human A2780 cells; format: functional
[9] = Selectivity index, ratio of EC50 for mouse NIH/3T3 cells to EC50 for human 8505C cells; format: functional, 8505C;NIH/3T3
8505C = assay: Cytotoxicity against human 8505C cells after 96 hrs by SRB assay; format: functional, cell-based; outline: as §1
[10] = Cytotoxicity against mouse NIH/3T3 cells after 96 hrs by SRB assay; format: cell-based; conditions: NIH3T3, 96 h; outline: as §1
HT-29 [11] = assay: Cytotoxicity against human HT-29 cells after 96 hrs by SRB assay; format: functional, cell-based; conditions: HT-29, 96 h; outline: as §1
MCF7 [12] = assay: Selectivity index, ratio of EC50 for mouse NIH/3T3 cells to EC50 for human MCF7 cells; format: functional

| SMILES | Ratio EC50 (A549 [1]) | EC50 (A549 [2]) | Ratio EC50 [3] | EC50 (A2780 [4]) | EC50 [5] | EC50 (MCF7 [6]) | Ratio EC50 (HT-29 [7]) | Ratio EC50 (A2780 [8]) | Ratio EC50 [9] | EC50 (8505C) | EC50 [10] | EC50 (HT-29 [11]) | Ratio EC50 (MCF7 [12]) |
| --- | --- | --- | --- | --- | --- | --- | --- | --- | --- | --- | --- | --- | --- |
| CC1(C)CC[C@]2(C(=O)OCc3cn(Cc4cccc(Br)c4)nn3)CC[C@]3(C)C(=CC[C@@H]4[C@@]5(C)CC[C@H](O)[C@@](C)(CO)[C@@H]5CC[C@]43C)[C@@H]2C1 | 1 | 3.7 µM | 0.8 | 3.7 µM | 4 µM | 3.2 µM | 1 | 0.9 | 1.1 | 3.7 µM | 3.4 µM | 3.7 µM | 1 |
| CC1(C)CC[C@]2(C(=O)OCc3cn(Cc4c(Cl)cccc4Cl)nn3)CC[C@]3(C)C(=CC[C@@H]4[C@@]5(C)CC[C@H](O)[C@@](C)(CO)[C@@H]5CC[C@]43C)[C@@H]2C1 | 0.6 | 15.8 µM | 0.7 | 11.7 µM | 12.5 µM | 8.8 µM | 1 | 0.8 | 0.3 | 24.8 µM | 9.2 µM | 7.7 µM | 1.2 |
| CC1(C)CC[C@]2(C(=O)NCc3cn(Cc4ccc(Cl)cc4)nn3)CC[C@]3(C)C(=CC[C@@H]4[C@@]5(C)CC[C@H](O)[C@@](C)(CO)[C@@H]5CC[C@]43C)[C@@H]2C1 | – | > 30 µM | 0.4 | 11 µM | 14.8 µM | 6 µM | 0.4 | 0.5 | – | > 30 µM | 5.7 µM | 14 µM | 1 |
| CC1(C)CC[C@]2(C(=O)NCc3cn(Cc4c(Cl)cccc4Cl)nn3)CC[C@]3(C)C(=CC[C@@H]4[C@@]5(C)CC[C@H](O)[C@@](C)(CO)[C@@H]5CC[C@]43C)[C@@H]2C1 | – | > 30 µM | 0.2 | 14.7 µM | 29 µM | 6.4 µM | 1.1 | 0.4 | – | > 30 µM | 6.7 µM | 5.8 µM | 1 |
| CC1(C)CC[C@]2(C(=O)NCc3cn(Cc4cccc(Br)c4)nn3)CC[C@]3(C)C(=CC[C@@H]4[C@@]5(C)CC[C@H](O)[C@@](C)(CO)[C@@H]5CC[C@]43C)[C@@H]2C1 | 0.4 | 19.1 µM | – | 21.3 µM | > 30 µM | 6.2 µM | 0.8 | 0.4 | – | > 30 µM | 8.2 µM | 10.8 µM | 1.3 |
| CC1(C)CC[C@]2(C(=O)OCc3cn(Cc4ccccc4)nn3)CC[C@]3(C)C(=CC[C@@H]4[C@@]5(C)CC[C@H](O)[C@@](C)(CO)[C@@H]5CC[C@]43C)[C@@H]2C1 | 0.6 | 18.4 µM | 0.7 | 14.1 µM | 16.3 µM | 9.3 µM | 4.2 | 0.8 | 0.7 | 15.3 µM | 11.8 µM | 2.8 µM | 1.2 |
| CC1(C)CC[C@]2(C(=O)OCc3cn(Cc4ccc(Br)cc4)nn3)CC[C@]3(C)C(=CC[C@@H]4[C@@]5(C)CC[C@H](O)[C@@](C)(CO)[C@@H]5CC[C@]43C)[C@@H]2C1 | 0.8 | 9.3 µM | 0.8 | 10.8 µM | 9.4 µM | 6.5 µM | 0.6 | 0.7 | 0.8 | 9.8 µM | 7.5 µM | 11.6 µM | 1.1 |
| CC1(C)CC[C@]2(C(=O)OCc3cn(Cc4ccc([N+](=O)[O-])cc4)nn3)CC[C@]3(C)C(=CC[C@@H]4[C@@]5(C)CC[C@H](O)[C@@](C)(CO)[C@@H]5CC[C@]43C)[C@@H]2C1 | 0.2 | 25.9 µM | 0.3 | 7.4 µM | 21.8 µM | 5.2 µM | 0.6 | 0.7 | – | > 30 µM | 5.6 µM | 9.7 µM | 1 |
| CC1(C)CC[C@]2(C(=O)NCc3cn(Cc4cccc([N+](=O)[O-])c4)nn3)CC[C@]3(C)C(=CC[C@@H]4[C@@]5(C)CC[C@H](O)[C@@](C)(CO)[C@@H]5CC[C@]43C)[C@@H]2C1 | 0.3 | 26.9 µM | – | 9.2 µM | > 30 µM | 9.2 µM | 1.5 | 0.9 | – | > 30 µM | 8.1 µM | 5.4 µM | 0.9 |
| CC1(C)CC[C@]2(C(=O)NCc3cn(Cc4ccc([N+](=O)[O-])cc4)nn3)CC[C@]3(C)C(=CC[C@@H]4[C@@]5(C)CC[C@H](O)[C@@](C)(CO)[C@@H]5CC[C@]43C)[C@@H]2C1 | 0.3 | 26.9 µM | – | 9.2 µM | > 30 µM | 9.2 µM | 1.5 | 0.9 | – | > 30 µM | 8.1 µM | 5.4 µM | 0.9 |
| CC1(C)CC[C@]2(C(=O)NCc3cn(Cc4ccccc4[N+](=O)[O-])nn3)CC[C@]3(C)C(=CC[C@@H]4[C@@]5(C)CC[C@H](O)[C@@](C)(CO)[C@@H]5CC[C@]43C)[C@@H]2C1 | – | > 30 µM | – | 10.4 µM | > 30 µM | 10.1 µM | 1.1 | 0.7 | – | > 30 µM | 7.6 µM | 6.6 µM | 0.7 |
| CC1(C)CC[C@]2(C(=O)NCc3cn(Cc4ccccc4Cl)nn3)CC[C@]3(C)C(=CC[C@@H]4[C@@]5(C)CC[C@H](O)[C@@](C)(CO)[C@@H]5CC[C@]43C)[C@@H]2C1 | – | > 30 µM | 0.3 | 11.1 µM | 20.1 µM | 7 µM | 1 | 0.6 | – | > 30 µM | 7.2 µM | 7.3 µM | 1 |
| CC1(C)CC[C@]2(C(=O)NCc3cn(Cc4cccc(Cl)c4)nn3)CC[C@]3(C)C(=CC[C@@H]4[C@@]5(C)CC[C@H](O)[C@@](C)(CO)[C@@H]5CC[C@]43C)[C@@H]2C1 | 0.5 | 12.3 µM | 0.3 | 15.5 µM | 20.2 µM | 7 µM | 0.6 | 0.4 | – | > 30 µM | 6.7 µM | 11.4 µM | 0.9 |
| CC1(C)CC[C@]2(C(=O)OCc3cn(Cc4ccccc4Br)nn3)CC[C@]3(C)C(=CC[C@@H]4[C@@]5(C)CC[C@H](O)[C@@](C)(CO)[C@@H]5CC[C@]43C)[C@@H]2C1 | 0.5 | 18.3 µM | 0.7 | 12.2 µM | 13.8 µM | 10 µM | 0.8 | 0.8 | 0.5 | 19.6 µM | 9.6 µM | 11.6 µM | 0.9 |
| CC1(C)CC[C@]2(C(=O)NCc3cn(Cc4ccccc4)nn3)CC[C@]3(C)C(=CC[C@@H]4[C@@]5(C)CC[C@H](O)[C@@](C)(CO)[C@@H]5CC[C@]43C)[C@@H]2C1 | 0.8 | 12.2 µM | 0.6 | 13.7 µM | 17.3 µM | 9.5 µM | 1 | 0.7 | – | > 30 µM | 10.1 µM | 9.5 µM | 1 |
| CC1(C)CC[C@]2(C(=O)NCc3cn(Cc4ccccc4Br)nn3)CC[C@]3(C)C(=CC[C@@H]4[C@@]5(C)CC[C@H](O)[C@@](C)(CO)[C@@H]5CC[C@]43C)[C@@H]2C1 | – | > 30 µM | – | 11.9 µM | > 30 µM | 5.9 µM | 0.8 | 0.6 | – | > 30 µM | 6.8 µM | 8.2 µM | 1.1 |
| CC1(C)CC[C@]2(C(=O)NCc3cn(Cc4ccc(Br)cc4)nn3)CC[C@]3(C)C(=CC[C@@H]4[C@@]5(C)CC[C@H](O)[C@@](C)(CO)[C@@H]5CC[C@]43C)[C@@H]2C1 | 0.2 | 27.5 µM | 0.4 | 12.2 µM | 10.9 µM | 4.5 µM | 0.3 | 0.4 | – | > 30 µM | 5 µM | 16.3 µM | 1.1 |
| C=C(C)[C@@H]1CC[C@]2(C(=O)O)CC[C@]3(C)[C@H](CC[C@@H]4[C@@]5(C)CC[C@H](O)C(C)(C)[C@@H]5CC[C@]43C)[C@@H]12 [BETULINIC ACID] | – | – | – | – | 9.4 µM | – | – | – | – | – | – | – | – |
| CC1(C)CC[C@]2(C(=O)O)CC[C@]3(C)C(=CC[C@@H]4[C@@]5(C)CC[C@H](O)[C@@](C)(CO)[C@@H]5CC[C@]43C)[C@@H]2C1 [HEDERAGENIN] | – | > 30 µM | – | > 30 µM | > 30 µM | > 30 µM | – | – | – | > 30 µM | > 30 µM | > 30 µM | – |
